Data set [1] relates to Rattus norvegicus. The data set is described as follows: Neurotoxicity in Sprague-Dawley rat assessed as effect on frequency of spontaneous changes of direction at 10 mg/kg, ip administered 30 mins prior to test by open field test. Format: toxicity, organism-based. The conditions noted are these: in vivo, 0.5 h. A digest of the protocol: (§1)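 Male Sprague–Dawley rats, 10 per group, given 10 mg/kg ip daily for 10 days and 30 min before each test. DMSO vehicle group as control. Open field arena 100 × 100 cm with 40 cm walls. Animals video-tracked for 10 min.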

The subject of data set [2] is Rattus norvegicus. The experiment in a line: Neurotoxicity in Sprague-Dawley rat assessed as effect on distance traveled in closed arms at 10 mg/kg, ip administered 30 mins prior to test by elevated plus maze test relative to control. In kind it is toxicity, organism-based. The note with it: in vivo, 0.5 h. A digest of the protocol:
(§2)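 Male Sprague–Dawley rats, 10 per group, dosed 10 mg/kg ip daily for 10 days and 30 min before testing. DMSO vehicle controls. Elevated plus maze, rats placed centrally and video-tracked. Recorded: time in closed and open arms, arm entries, path length.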

The subject of data set [3] is Rattus norvegicus. The data set is described as follows: Neurotoxicity in Sprague-Dawley rat assessed as pelvic elevation score at 10 mg/kg, ip administered 30 mins prior to test (reference value: 3.8 +/- 0.6325). Format: toxicity, organism-based. The conditions noted are these: in vivo, 0.5 h.
The subject of data set [4] is Rattus norvegicus. The experiment in a line: Neurotoxicity in Sprague-Dawley rat assessed as tail elevation score at 10 mg/kg, ip administered 30 mins prior to test (reference value: 2.2 +/- 0.6325). Format: toxicity, organism-based. The note with it: in vivo, 0.5 h.
For data set [5], the system named is Rattus norvegicus. The experiment in a line: Neurotoxicity in Sprague-Dawley rat assessed as effect on resting time at 10 mg/kg, ip administered 30 mins prior to test by open field test relative to control. In kind it is toxicity, organism-based. The conditions noted are these: in vivo, 0.5 h. A digest of the protocol: as §1
Data set [6] deals with Rattus norvegicus. The experiment in a line: Neurotoxicity in Sprague-Dawley rat assessed as body position score at 10 mg/kg, ip administered 30 mins prior to test (reference value: 1.8 +/- 0.4216). The note with it: in vivo, 0.5 h. Format: toxicity, organism-based.
Data set [7] has as its system Rattus norvegicus. The data set is described as follows: Neurotoxicity in Sprague-Dawley rat assessed as limb tone score at 10 mg/kg, ip administered 30 mins prior to test (reference value: 3.3 +/- 0.6749). Format: toxicity, organism-based. The note with it: in vivo, 0.5 h.
The subject of data set [8] is Rattus norvegicus. The data set is described as follows: Neurotoxicity in Sprague-Dawley rat assessed as effect on distance traveled in open arms at 10 mg/kg, ip administered 30 mins prior to test by elevated plus maze test relative to control. In kind it is toxicity, organism-based. The note with it: in vivo, 0.5 h. Summed up:
as §2

For data set [9], the system named is Rattus norvegicus. The data set is described as follows: Neurotoxicity in Sprague-Dawley rat assessed as effect on immobility time at 10 mg/kg, ip administered 30 mins prior to test by forced swim test relative to control. Format: toxicity, organism-based. The conditions noted are these: in vivo, 0.5 h. A digest of the protocol: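 Male Sprague–Dawley rats, 10 per group, dosed 10 mg/kg ip daily for 10 days and 30 min before testing. DMSO vehicle controls. Forced swim in a cylinder 18 cm diameter with 23 cm water at 25 °C. 15 min pretest, then a 5 min test 24 h later. Immobility duration scored over the 5 min.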

Data set [10] deals with Rattus norvegicus. The experiment in a line: Neurotoxicity in Sprague-Dawley rat assessed as finger approach score at 10 mg/kg, ip administered 30 mins prior to test (reference value: 1.4 +/- 1.350). Format: toxicity, organism-based. The note with it: in vivo, 0.5 h.
The target in data set [11] is Sodium-dependent dopamine transporter (Homo sapiens, UniProt Q01959). The experiment in a line: Inhibition of re-uptake of [3H]-dopamine at human DAT expressed in HEK293 cells preincubated for 5 mins followed by [3H]-dopamine addition measured after 1 min by liquid scintillation counting. Format: cell-based. The conditions noted are these: read-out: IC50. A digest of the protocol: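 HEK293 cells stably expressing human DAT or NET, seeded on PDL-coated plates 24 h before. Preincubated 5 min in Krebs–HEPES buffer pH 7.3 with compound at 0.001 μM to 1 mM (DMSO stock diluted in buffer). Substrate then added: 0.2 μM [3H]dopamine for DAT, 1 min; 0.05 μM [3H]MPP+ for NET, 3 min. Room temperature. Uptake stopped with ice-cold buffer. Cells lysed in 1% SDS and counted by scintillation. Unspecific uptake defined with 10 μM mazindol. IC50 by nonlinear regression.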
Sequence of Sodium-dependent dopamine transporter (Q01959 whole entry): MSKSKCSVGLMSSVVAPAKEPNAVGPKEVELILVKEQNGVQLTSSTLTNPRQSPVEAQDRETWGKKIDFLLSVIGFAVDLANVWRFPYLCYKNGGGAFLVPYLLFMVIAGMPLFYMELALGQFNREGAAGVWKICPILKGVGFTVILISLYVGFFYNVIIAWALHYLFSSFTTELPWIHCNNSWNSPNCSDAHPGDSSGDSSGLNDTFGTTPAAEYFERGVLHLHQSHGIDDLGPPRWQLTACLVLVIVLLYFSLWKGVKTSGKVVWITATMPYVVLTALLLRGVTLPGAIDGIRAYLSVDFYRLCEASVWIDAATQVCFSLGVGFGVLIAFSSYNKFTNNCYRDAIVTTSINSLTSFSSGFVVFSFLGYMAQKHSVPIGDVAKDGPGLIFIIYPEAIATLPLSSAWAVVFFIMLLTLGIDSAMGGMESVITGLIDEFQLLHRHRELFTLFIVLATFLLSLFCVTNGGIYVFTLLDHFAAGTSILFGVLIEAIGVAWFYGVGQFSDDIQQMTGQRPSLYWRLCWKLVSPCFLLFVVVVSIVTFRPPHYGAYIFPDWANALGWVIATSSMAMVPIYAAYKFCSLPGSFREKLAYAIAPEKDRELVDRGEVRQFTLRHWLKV

pIC50: −log10 of the molar value.

In the case of `[O-][S+](Cc1cccs1)C(c1ccccc1)c1ccccc1` (stereo unspecified), the Activity entry was “Non-Toxic” in [1]; “Non-Toxic” in data set [2]; 3.6 in data set [3]; 1.8 in data set [4]; “Non-Toxic” in [5]; 1.9 in [6]. Also, the Activity in data set [7] is on record as 3.5; in data set [8], “Non-Toxic”; in data set [9] it was “Non-Toxic”; in [10], 1.4. Besides, the pIC50 (in general, the IC50 on a negative log10 scale, so that one unit is a factor of ten) in [11] was 5.85.
